Results published in ChEMBL document CHEMBL3817763, “Exploration of GGTase-I substrate requirements. Part 2: Synthesis and biochemical analysis of novel saturated geranylgeranyl diphosphate analogs” (Bioorg Med Chem Lett, 2016).
Activity calls are given as the source filed them. The calls are words filed in the database; no cut-off is given here.

Assays:
[1] = organism: Homo sapiens; assay: Ratio of Kcat/Km for recombinant FTase (unknown origin) to Kcat/Km for recombinant GGTase1 (unknown origin)
[2] = target: T1, Protein farnesyltransferase (Homo sapiens) (UniProt P49354+P49356); assay: Ratio of Kcat to Km for recombinant FTase (unknown origin) using dansyl-GCVLS as co-substrate assessed as protein prenylation by spectrofluorometric method relative to FPP; type: protein-complex assay
[3] = target: T1, Protein farnesyltransferase (Homo sapiens); assay: Activity at recombinant FTase (unknown origin) using dansyl-GCVLS as co-substrate assessed as protein prenylation at 5 uM incubated for 1.5 hrs by spectrofluorometric method; type: protein-complex assay
In short: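 Preliminary single-point screen: analog diphosphate 5 µM with 5 µM dansyl-GCVLS and 50 nM FTase; continuous fluorescence read at 1.5 h. Result is given as relative fluorescence increase, normalized to FPP (5 µM, 1.5 h) set to 1.0. Mean ± SD, n = 3.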

[4] = target: T2, Geranylgeranyl transferase type I (Homo sapiens) (UniProt P49354+P53609); assay: Ratio of Kcat to Km for recombinant GGTase1 (unknown origin) using dansyl-GCVLL as co-substrate assessed as protein prenylation by spectrofluorometric method relative to GGPP
[5] = target: T2, Geranylgeranyl transferase type I (Homo sapiens); assay: Activity at recombinant GGTase1 (unknown origin) using dansyl-GCVLL as co-substrate assessed as protein prenylation at 5 uM incubated for 1.5 hrs by spectrofluorometric method
In short: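 Preliminary single-point screen: analog diphosphate 5 µM with 5 µM dansyl-GCVLL and 50 nM GGTase-I; continuous fluorescence read at 1.5 h. Result is given as relative fluorescence increase, normalized to GGPP (1.5 h) set to 1.0. Mean ± SD, n = 3.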

[6] = test system: CCCCCC/C(C)=C/CC/C(C)=C/COP(=O)(O)OP(=O)(O)O; assay: (§1) Ratio of Kcat to Km for recombinant FTase (unknown origin) using dansyl-GCVLS as co-substrate assessed as protein prenylation by spectrofluorometric method; type: protein-complex assay; conditions: Homo sapiens
[7] = test system: CCCCCCC/C(C)=C/CC/C(C)=C/COP(=O)(O)OP(=O)(O)O; assay: as §1; type: protein-complex assay; conditions: Homo sapiens
[8] = test system: CCCCCCCCCCCC/C(C)=C/COP(=O)(O)OP(=O)(O)O; assay: as §1; type: protein-complex assay; conditions: Homo sapiens
[9] = test system: CCCCCCCC/C(C)=C/CC/C(C)=C/COP(=O)(O)OP(=O)(O)O; assay: as §1; type: protein-complex assay; conditions: Homo sapiens
[10] = test system: CC(C)=CCC/C(C)=C/CC/C(C)=C/COP(=O)(O)OP(=O)(O)O; assay: as §1; type: protein-complex assay; conditions: Homo sapiens
[11] = test system: C/C(=C\COP(=O)(O)OP(=O)(O)O)CC/C=C(\C)CCCC(C)CCCC(C)C; assay: as §1; type: protein-complex assay; conditions: Homo sapiens
[12] = test system: CCCCCCCCCCC/C(C)=C/COP(=O)(O)OP(=O)(O)O; assay: as §1; type: protein-complex assay; conditions: Homo sapiens
[13] = test system: CCCCCCCCCCCCC/C(C)=C/COP(=O)(O)OP(=O)(O)O; assay: as §1; type: protein-complex assay; conditions: Homo sapiens
[14] = test system: CCCCCCCCC/C(C)=C/CC/C(C)=C/COP(=O)(O)OP(=O)(O)O; assay: as §1; type: protein-complex assay; conditions: Homo sapiens
[15] = test system: CC(C)=CCCCCCCCCC/C(C)=C/COP(=O)(O)OP(=O)(O)O; assay: as §1; type: protein-complex assay; conditions: Homo sapiens
[16] = test system: CC(C)=CCCCCCCCCCC/C(C)=C/COP(=O)(O)OP(=O)(O)O; assay: as §1; type: protein-complex assay; conditions: Homo sapiens
[17] = test system: CCCCCCC/C(C)=C/CC/C(C)=C/COP(=O)(O)OP(=O)(O)O; assay: (§2) Ratio of Kcat to Km for recombinant GGTase1 (unknown origin) using dansyl-GCVLL as co-substrate assessed as protein prenylation by spectrofluorometric method; conditions: Homo sapiens
[18] = test system: CC(C)=CCC/C(C)=C/CC/C(C)=C/CC/C(C)=C/COP(=O)(O)OP(=O)(O)O; assay: as §2; conditions: Homo sapiens
[19] = test system: CCCCCCCCCCCC/C(C)=C/COP(=O)(O)OP(=O)(O)O; assay: as §2; conditions: Homo sapiens
[20] = test system: C/C(=C\CC/C(C)=C/COP(=O)(O)OP(=O)(O)O)CC/C=C(\C)CCCC(C)C; assay: as §2; conditions: Homo sapiens
[21] = test system: CCCCCCCC/C(C)=C/CC/C(C)=C/COP(=O)(O)OP(=O)(O)O; assay: as §2; conditions: Homo sapiens
[22] = test system: C/C(=C\COP(=O)(O)OP(=O)(O)O)CC/C=C(\C)CCCC(C)CCCC(C)C; assay: as §2; conditions: Homo sapiens
[23] = test system: CCCCCCCCCCC/C(C)=C/COP(=O)(O)OP(=O)(O)O; assay: as §2; conditions: Homo sapiens
[24] = test system: CCCCCCCCCCCCC/C(C)=C/COP(=O)(O)OP(=O)(O)O; assay: as §2; conditions: Homo sapiens
[25] = test system: CCCCCCCCC/C(C)=C/CC/C(C)=C/COP(=O)(O)OP(=O)(O)O; assay: as §2; conditions: Homo sapiens
[26] = test system: CC(C)=CCCCCCCCCC/C(C)=C/COP(=O)(O)OP(=O)(O)O; assay: as §2; conditions: Homo sapiens
[27] = test system: CC(C)=CCCCCCCCCCC/C(C)=C/COP(=O)(O)OP(=O)(O)O; assay: as §2; conditions: Homo sapiens

Ratio [1] | Ratio [2] | Activity [3] | Ratio [4] | Activity [5] | Molecule | also measured
2 | 0.18 | Active | 0.08 | Active | CCCCCCCCCCC/C(C)=C/COP(=O)(O)OP(=O)(O)O | –
12 | 0.24 | Active | 0.02 | Active | CCCCCCCCCCCC/C(C)=C/COP(=O)(O)OP(=O)(O)O | –
– | 0.09 | Active | 0.16 | Active | CCCCCCCCCCCCC/C(C)=C/COP(=O)(O)OP(=O)(O)O | –
– | 0.15 | Active | 0.5 | Active | CC(C)=CCCCCCCCCCC/C(C)=C/COP(=O)(O)OP(=O)(O)O | –

Further lines, the molecule ahead of its results:

Molecule | Ratio [1] | Ratio [2] | Activity [3] | Ratio [4] | Activity [5] | also measured
CCCCCCC/C(C)=C/CC/C(C)=C/COP(=O)(O)OP(=O)(O)O | 0.22 | 0.15 | Active | 0.85 | Active | –
CC(C)=CCCCCCCCCC/C(C)=C/COP(=O)(O)OP(=O)(O)O | – | 0.15 | Active | 0.02 | Active | –
CCCCCC/C(C)=C/CC/C(C)=C/COP(=O)(O)OP(=O)(O)O | – | 0.35 | Active | – | Active | –
CCCCCCCCC/C(C)=C/CC/C(C)=C/COP(=O)(O)OP(=O)(O)O | – | 0.72 | Active | 0.95 | Active | –
Protein farnesyltransferase (Homo sapiens) (from UniProt P49354+P49356) | – | – | – | – | – | kcat/Km [6]: 1.6 ×10⁴ /M/s; kcat/Km [7]: 7.1 ×10³ /M/s; kcat/Km [8]: 1.1 ×10⁴ /M/s; kcat/Km [9]: 9.7 ×10³ /M/s; kcat/Km [10]: 4.6 ×10⁴ /M/s; kcat/Km [11]: 3.5 ×10³ /M/s; kcat/Km [12]: 8.3 ×10³ /M/s; kcat/Km [13]: 4.1 ×10³ /M/s; kcat/Km [14]: 3.3 ×10⁴ /M/s; kcat/Km [15]: 6.8 ×10³ /M/s; kcat/Km [16]: 7.1 ×10³ /M/s
CCCCCCCC/C(C)=C/CC/C(C)=C/COP(=O)(O)OP(=O)(O)O | 0.44 | 0.21 | Active | 0.58 | Active | –
C/C(=C\COP(=O)(O)OP(=O)(O)O)CC/C=C(\C)CCCC(C)CCCC(C)C (stereo not drawn) | – | 0.05 | Active | 0.03 | Active | –
C/C(=C\CC/C(C)=C/COP(=O)(O)OP(=O)(O)O)CC/C=C(\C)CCCC(C)C | – | – | Active | 0.17 | Active | –
Geranylgeranyl transferase type I (Homo sapiens) (from UniProt P49354+P53609) | – | – | – | – | – | kcat/Km [17]: 3.2 ×10⁴ /M/s; kcat/Km [18]: 3.78 ×10⁴ /M/s; kcat/Km [19]: 8.9 ×10² /M/s; kcat/Km [20]: 6.3 ×10³ /M/s; kcat/Km [21]: 2.2 ×10⁴ /M/s; kcat/Km [22]: 1.2 ×10³ /M/s; kcat/Km [23]: 3.2 ×10³ /M/s; kcat/Km [24]: 6.2 ×10³ /M/s; kcat/Km [25]: 3.6 ×10⁴ /M/s; kcat/Km [26]: 9 ×10² /M/s; kcat/Km [27]: 1.9 ×10⁴ /M/s
